Measured values reported in ChEMBL document CHEMBL1157912, “Impact of nature and length of linker incorporated in agonists on toll-like receptor 9-mediated immune responses” (J Med Chem, 2010).
The source made the active and inactive calls. No cut-off for these calls is given here.

What was measured:
[1] = target: T1, Toll-like receptor 9 (Mus musculus) (UniProt Q9EQU3); assay: Activation of mouse TLR9 expressed in HEK293 cells assessed as induction of NF-kappaB activity after 18 hrs by SEAP assay; format: cell-based
T1 sequence (whole entry): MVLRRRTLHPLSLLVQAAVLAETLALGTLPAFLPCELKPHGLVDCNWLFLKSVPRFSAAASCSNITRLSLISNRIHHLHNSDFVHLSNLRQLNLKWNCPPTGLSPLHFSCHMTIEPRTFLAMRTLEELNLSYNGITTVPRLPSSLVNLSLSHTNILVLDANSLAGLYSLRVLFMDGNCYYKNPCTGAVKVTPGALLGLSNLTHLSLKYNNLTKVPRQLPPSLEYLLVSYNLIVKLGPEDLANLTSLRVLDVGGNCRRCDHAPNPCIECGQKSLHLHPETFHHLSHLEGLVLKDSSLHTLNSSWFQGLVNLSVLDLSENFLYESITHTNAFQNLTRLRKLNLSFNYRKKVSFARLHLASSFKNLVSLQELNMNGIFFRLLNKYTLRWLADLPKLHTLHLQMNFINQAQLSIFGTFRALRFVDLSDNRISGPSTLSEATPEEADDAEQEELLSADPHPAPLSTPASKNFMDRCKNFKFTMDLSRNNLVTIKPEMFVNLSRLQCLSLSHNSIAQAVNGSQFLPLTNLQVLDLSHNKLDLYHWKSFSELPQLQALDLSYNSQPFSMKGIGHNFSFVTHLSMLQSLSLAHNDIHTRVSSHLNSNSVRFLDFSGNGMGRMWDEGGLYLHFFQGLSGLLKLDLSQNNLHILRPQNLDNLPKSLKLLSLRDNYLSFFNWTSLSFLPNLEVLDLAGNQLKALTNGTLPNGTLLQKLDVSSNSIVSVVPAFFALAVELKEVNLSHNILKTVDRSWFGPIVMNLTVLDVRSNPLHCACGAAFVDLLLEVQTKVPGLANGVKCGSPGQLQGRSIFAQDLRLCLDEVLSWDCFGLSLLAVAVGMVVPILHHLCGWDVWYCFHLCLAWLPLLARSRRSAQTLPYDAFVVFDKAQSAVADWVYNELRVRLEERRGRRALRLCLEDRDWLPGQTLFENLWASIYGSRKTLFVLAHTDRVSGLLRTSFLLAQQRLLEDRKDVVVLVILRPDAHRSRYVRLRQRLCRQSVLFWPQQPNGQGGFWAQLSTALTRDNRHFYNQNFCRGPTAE
How it was run: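 HEK293 cells stably expressing mouse TLR9 were grown in DMEM with 10% heat-inactivated FBS. At 80% confluence they were transiently transfected with a SEAP reporter plasmid (100 ng/well, lipofectamine) for 6 h. Medium was then replaced and agonists were added for 18 h. Supernatant SEAP was read with QuantiBlue substrate at 620-645 nm. Results are expressed as fold NF-κB activity over PBS control.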

[2] = target: T1, Toll-like receptor 9 (Mus musculus); assay: Induction of TLR9-mediated IL12 production in C57BL/6 mouse spleen cells after 24 hrs by ELISA; format: cell-based
How it was run: (§1)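 C57BL/6 mouse spleen cells were cultured with agonists at 0.1, 0.3, 1, 3 and 10 μg/mL for 24 h. Secreted IL-12 and IL-6 in the supernatants were measured by ELISA. Values are averages of triplicate wells from one representative of at least two independent experiments.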

[3] = target: T1, Toll-like receptor 9 (Mus musculus); assay: Induction of TLR9-mediated IL6 production in C57BL/6 mouse spleen cells after 24 hrs by ELISA; format: cell-based; how it was run: as §1
[4] = target: T2, Toll-like receptor 9 (Homo sapiens) (UniProt Q9NR96); assay: Induction of TLR9-mediated human B cell proliferation assessed as [3H]thymidine uptake after 56 hrs by scintillation counting
T2 sequence (whole entry): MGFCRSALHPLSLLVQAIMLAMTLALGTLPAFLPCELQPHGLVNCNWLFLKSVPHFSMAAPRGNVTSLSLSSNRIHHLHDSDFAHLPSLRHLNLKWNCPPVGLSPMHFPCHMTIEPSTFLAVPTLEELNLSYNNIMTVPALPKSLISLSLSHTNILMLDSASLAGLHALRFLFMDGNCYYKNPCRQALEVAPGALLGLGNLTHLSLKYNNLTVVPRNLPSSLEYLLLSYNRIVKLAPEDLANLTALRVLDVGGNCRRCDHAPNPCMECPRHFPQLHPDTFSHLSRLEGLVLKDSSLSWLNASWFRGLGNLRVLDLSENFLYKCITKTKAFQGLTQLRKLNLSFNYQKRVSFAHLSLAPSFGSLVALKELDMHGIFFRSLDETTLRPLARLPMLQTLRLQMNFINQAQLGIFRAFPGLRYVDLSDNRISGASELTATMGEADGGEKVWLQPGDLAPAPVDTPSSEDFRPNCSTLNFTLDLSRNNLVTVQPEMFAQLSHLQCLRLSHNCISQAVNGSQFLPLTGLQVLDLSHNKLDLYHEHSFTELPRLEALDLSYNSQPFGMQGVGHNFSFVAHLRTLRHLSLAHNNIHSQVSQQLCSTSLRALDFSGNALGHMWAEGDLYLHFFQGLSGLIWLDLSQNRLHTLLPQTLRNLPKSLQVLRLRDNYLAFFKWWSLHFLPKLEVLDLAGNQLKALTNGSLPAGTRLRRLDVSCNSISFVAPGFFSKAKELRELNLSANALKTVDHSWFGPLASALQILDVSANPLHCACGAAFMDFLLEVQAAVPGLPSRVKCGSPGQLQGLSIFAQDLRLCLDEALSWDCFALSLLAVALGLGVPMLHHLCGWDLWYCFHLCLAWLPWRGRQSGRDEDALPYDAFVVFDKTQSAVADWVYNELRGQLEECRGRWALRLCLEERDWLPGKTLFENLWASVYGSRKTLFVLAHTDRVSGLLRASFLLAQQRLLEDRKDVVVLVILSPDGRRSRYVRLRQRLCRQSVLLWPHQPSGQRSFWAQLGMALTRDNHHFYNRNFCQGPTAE
How it was run: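 B cells were purified from human PBMCs (healthy volunteers), about 1 × 10⁵ cells, and stimulated with various agonist concentrations for 56 h. Cells were then pulsed with 0.75 μCi [³H]-thymidine and harvested 16 h later. Incorporation was counted by scintillation and reported as cpm.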

Mus musculus = assay: Immunostimulatory activity in C57BL/6 mouse assessed as increase in serum IL12 level at 1 mg/kg, sc after 2 hrs by ELISA; format: functional, organism-based; design: dose 1 mg/kg
How it was run: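 Female C57BL/6 mice (n=3) received a single subcutaneous agonist dose of 1 mg/kg. Blood was taken by retro-orbital bleeding 2 h later, and serum IL-12 was measured by sandwich ELISA. Values are the mean of three mice ± SD.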

- Activity [1]: Dose-dependent effect
- Activity [2]: Dose-dependent effect
- Activity [3]: Dose-dependent effect
- Activity [4]: Dose-dependent effect
Compound: Cc1cn([C@H]2C[C@H](OCCn3c(=O)n(CCO)c(=O)n(CCOP(=O)(S)O[C@H]4C[C@H](n5cc(C)c(=O)[nH]c5=O)O[C@@H]4COP(=O)(S)O[C@H]4[C@@H](O)[C@H](n5ccc(N)nc5=O)O[C@@H]4COP(=O)(S)O[C@H]4C[C@H](n5cc(C)c(=O)[nH]c5=O)O[C@@H]4COP(=O)(S)O[C@H]4C[C@H](n5cc(C)c(=O)[nH]c5=O)O[C@@H]4COP(=O)(S)O[C@H]4C[C@H](n5ccc6c(=O)[nH]c(N)nc65)O[C@@H]4COP(=O)(S)O[C@H]4[C@@H](O)[C@H](n5ccc(N)nc5=O)O[C@@H]4COP(=O)(S)O[C@H]4C[C@H](n5cc(C)c(=O)[nH]c5=O)O[C@@H]4COP(=O)(S)O[C@H]4[C@@H](O)[C@H](n5cnc6c(=O)[nH]c(N)nc65)O[C@@H]4COP(=O)(S)O[C@H]4C[C@H](n5cc(C)c(=O)[nH]c5=O)O[C@@H]4COP(=O)(S)O[C@H]4[C@@H](O)[C@H](n5ccc(N)nc5=O)O[C@@H]4COP(=O)(S)O[C@H]4C[C@H](n5cc(C)c(=O)[nH]c5=O)O[C@@H]4CO)c3=O)[C@@H](COP(=O)(S)O[C@H]3[C@@H](O)[C@H](n4ccc(N)nc4=O)O[C@@H]3COP(=O)(S)O[C@H]3C[C@H](n4cc(C)c(=O)[nH]c4=O)O[C@@H]3COP(=O)(S)O[C@H]3C[C@H](n4cc(C)c(=O)[nH]c4=O)O[C@@H]3COP(=O)(S)O[C@H]3C[C@H](n4ccc5c(=O)[nH]c(N)nc54)O[C@@H]3COP(=O)(S)O[C@H]3[C@@H](O)[C@H](n4ccc(N)nc4=O)O[C@@H]3COP(=O)(S)O[C@H]3C[C@H](n4cc(C)c(=O)[nH]c4=O)O[C@@H]3COP(=O)(S)O[C@H]3[C@@H](O)[C@H](n4cnc5c(=O)[nH]c(N)nc54)O[C@@H]3COP(=O)(S)O[C@H]3C[C@H](n4cc(C)c(=O)[nH]c4=O)O[C@@H]3COP(=O)(S)O[C@H]3[C@@H](O)[C@H](n4ccc(N)nc4=O)O[C@@H]3COP(=O)(S)O[C@H]3C[C@H](n4cc(C)c(=O)[nH]c4=O)O[C@@H]3CO)O2)c(=O)[nH]c1=O (stereo not given in full)
- Activity (Mus musculus): Active
